SENP1 inh = human SENP1 catalytic domain inhibitors, primary screen, biochemical, FRET, uHTS; recombinant SENP1 catalytic domain, CyPet-SUMO1-YPet FRET cleavage; Sentrin-specific protease 1 (Homo sapiens), Q9P0U3; inhibition, % at 10 µM; 360,000 tested, 0.21% active;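 active = inhibition at least 30% at 10 µM, raw YFP signal under a set limit, fluorescence ratio 0.5 to 1.5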
Target sequence (Q9P0U3 419-644 limits assumed): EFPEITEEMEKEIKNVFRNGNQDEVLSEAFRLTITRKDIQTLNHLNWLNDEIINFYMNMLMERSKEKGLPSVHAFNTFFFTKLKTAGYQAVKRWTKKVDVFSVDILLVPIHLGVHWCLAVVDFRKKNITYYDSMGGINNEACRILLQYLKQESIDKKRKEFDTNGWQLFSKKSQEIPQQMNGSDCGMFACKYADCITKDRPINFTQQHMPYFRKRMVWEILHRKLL
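Test system: recombinant human SENP1 catalytic domain, His6-tagged / Medium: pH 8 Tris buffer with EDTA, NaCl, BME, BSA, NP40, catalase / Also added: SUMO1 FRET substrate flanked by Cypet and Ypet, 25 nM / Times: 50 min reaction at room temperature / Signal: FRET, CFP and YFP emission / Control set: no-enzyme low control and enzyme-plus-DMSO high control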
SENP7 inh = SENP7 protease inhibitors, primary screen, biochemical, luminescence, uHTS; recombinant SENP7, Z-RLRGG-aminoluciferin luminescence, 40 min; AID 434973, 2010; inhibition, % at 5 µM; Sentrin-specific protease 7 (Homo sapiens), Q9BQF6; 330,000 tested, 1.5% active;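 active = inhibition above about 50% at the single test dose, limit read from the data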
SENP6 block = SENP6 protease inhibitors, primary screen, biochemical, luminescence, uHTS. Sentrin-specific protease 6 (Homo sapiens), Q9GZR1. Recombinant SENP6 catalytic domain, aminoluciferin luminescence. inhibition, % at 10 µM. 330,000 tested, 1.8% active. AID 2599, 2010;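 active = inhibition above about 50% at the single tested dose, limit read from the data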
NRP1-CendR mod = modulators of CendR peptide binding to NRP-1, primary screen, biochemical, fluorescence polarization, uHTS; AID 602438, 2012; inhibition, % at 25 µM; Neuropilin-1 (Homo sapiens), O14786; 360,000 tested, 0.85% active; FAM-RPARPAR peptide binding to NRP-1;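 active = inhibition or corrected inhibition above about 18%, plus a signal ratio from 0.5 to 1.5, limit read from the data, passing the limit was not always enough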
SENP8 block-1 = SENP8 protease inhibitors, primary screen, biochemical, luminescence; Sentrin-specific protease 8 (Homo sapiens), Q96LD8; purified SENP8, Z-RLRGG-aminoluciferin cleavage; inhibition, % at 10 µM; 330,000 tested, 1.2% active; AID 2540, 2010; in the data active = inhibition above about 50%
SENP8 block-2 = human SENP8 protease inhibitors, primary screen, biochemical, fluorescence, Nedd8 protein substrate, uHTS | inhibition, % at 20 µM | Sentrin-specific protease 8 (Homo sapiens), Q96LD8 | recombinant SENP8 | 360,000 tested, 0.64% active; in the data active = inhibition mostly above about 40%, no sharp cut-off; inactive = mostly below about 27%
SENP8 conf = SENP8 protease inhibitors, retest, confirmation, biochemical, luminescence, single concentration | shares compounds with SENP7 inh | Recombinant SENP8, Z-RLRGG-aminoluciferin luminescence, 60 min | inhibition, % at 12.5 µM | 6,200 tested, 40% active | AID 488912, 2010;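 active = mean inhibition across replicates above about 50%, limit read from the data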
SENP6 conf = SENP6 protease inhibitors, confirmation, biochemical, luminescence, single concentration. inhibition, % at 12.5 µM. shares compounds with SENP7 inh. recombinant SENP6, Z-RLRGG-aminoluciferin luminescence. AID 488915, 2010. 6,200 tested, 58% active
SENP7 conf = SENP7 protease inhibitors, retest, confirmation, biochemical, luminescence, single concentration; shares compounds with SENP7 inh; recombinant SENP7, Z-RLRGG-aminoluciferin luminescence, 40 min; inhibition, % at 12.5 µM; 6,200 tested, 69% active; AID 488917, 2010
Casp3 select = caspase-3 protease inhibitors, confirmation, selectivity assay for SENP inhibitor project, biochemical, single concentration | shares compounds with SENP7 inh | purified caspase-3, Z-DEVD-aminoluciferin luminescence, 60 min | inhibition, % at 12.5 µM | 6,200 tested, 60% active | AID 488918, 2010;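 active = mean inhibition above about 50%, limit read from the data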
Target sequence (P42574 28-227 limits assumed): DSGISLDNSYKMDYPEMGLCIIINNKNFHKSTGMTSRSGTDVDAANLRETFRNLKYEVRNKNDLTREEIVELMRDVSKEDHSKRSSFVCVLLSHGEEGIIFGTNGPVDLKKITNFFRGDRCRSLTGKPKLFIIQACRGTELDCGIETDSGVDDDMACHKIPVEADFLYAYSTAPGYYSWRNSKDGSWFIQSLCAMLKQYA
SENP luc ctr = interferes with luciferase luminescence in SENP counter-screen | Pre-incubated SENP8/Z-RLRGG-aminoluciferin, luciferase luminescence interference | shares compounds with SENP7 inh | inhibition, % at 12.5 µM | 6,200 tested, 39% active;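 active = mean inhibition above about 50% when retested at one dose, limit read from the data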
Of the large screens only hits and unclear results are named; the others gave an inactive call (follow-up assays come after a bar, where shown). Only some compounds are listed: those with a hit (about 3.3% of all), similar ones and a draw of the others.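 The calls were made as follows, unless noted: active = mean inhibition above about 50% in the one-dose retest (limit read from the data); inactive = the rest.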

COc1c(/C=N/NC(N)=S)c(C)nn1-c1ccccc1	SENP8 block-1 70 | SENP8 conf inactive | SENP6 conf inactive | SENP7 conf inactive | Casp3 select inactive | SENP luc ctr inactive
COC(=O)c1ccccc1NC(=O)CSc1nc(N)cc(N)n1	none
Cc1ccc(N=Nc2cc(C)ccc2N)cc1	SENP7 inh 100, SENP6 block 99, SENP8 block-1 98 | SENP8 conf 99 | SENP6 conf 100 | SENP7 conf 103 | Casp3 select 97 | SENP luc ctr 96
CCN(c1ccc(NC(=O)COC(=O)c2cccs2)cc1)C(C)C	SENP7 inh 64, SENP6 block 73 | SENP8 conf 68 | SENP6 conf 65 | SENP7 conf 90 | Casp3 select 71 | SENP luc ctr 70
CNC(=O)C[C@H]1C(=O)N(CCc2ccccc2)C[C@@H]1CSC	none (no result: SENP7 inh, SENP6 block, SENP8 block-1)
CCOc1ccccc1-c1cnc(NC)cn1	none (no result: SENP7 inh, SENP6 block, SENP8 block-1)
COc1ccc(OC)c(S(=O)(=O)Nc2ccccc2C(=O)N2CCCCC2)c1	none
CCCCC(=O)Nc1nc2c(OC)cc([N+](=O)[O-])cc2s1	none
CCN(CC)S(=O)(=O)c1cccc(NC(=O)C(=O)c2c(-c3ccccc3)cc3ccccn23)c1	none
c1ccc2nc(-c3ccc(N4CCOCC4)cc3)ccc2c1	SENP7 inh 97, SENP6 block 93, SENP8 block-1 81 | SENP8 conf 66 | SENP6 conf 80 | SENP7 conf 93 | Casp3 select 76 | SENP luc ctr inactive
O=C(Cc1cccs1)N/N=C\c1ccc([N+](=O)[O-])s1	none
CCC1(CC)SC(N)=NC1=O	none (no result: SENP7 inh, SENP6 block, SENP8 block-1)
Oc1ccc(/C=C/c2ccc3cccc(O)c3n2)cc1Br	SENP7 inh 88, SENP6 block 97, SENP8 block-1 92 | SENP8 conf 98 | SENP6 conf 98 | SENP7 conf 102 | Casp3 select 84 | SENP luc ctr 94
CCCCN(C(=O)c1ccc(N2C(=O)c3ccccc3C2=O)cc1)c1c(N)n(CC(C)C)c(=O)[nH]c1=O	none
N/C(=N\OC(=O)c1cc(Cl)ccc1Cl)c1ccncc1	none
Cc1ccc(C(=O)O/N=C(\N)c2ccccn2)c(Cl)c1	SENP7 inh 99, SENP6 block 96, SENP8 block-1 96 | SENP8 conf 98 | SENP6 conf 99 | SENP7 conf 102 | Casp3 select 98 | SENP luc ctr 98
COc1cccc(C(=O)Nc2ccc3c(C)cc(=O)oc3c2)c1	SENP7 inh 70.9, SENP6 block 63.5 | SENP8 conf inactive | SENP6 conf inactive | SENP7 conf inactive | Casp3 select inactive | SENP luc ctr inactive
Cc1c(Br)cccc1NC(=O)C1(C)CCN1C(C)C (configuration not stated)	none (no result: SENP7 inh, SENP6 block, SENP8 block-1)

Assay outcomes from PubChem BioAssay.
